The list is not random: actives were taken first. Their share in the collection is about 3.3%.
PRMT1 FP inh: PRMT1 (human) inhibition, primary screen; recombinant PRMT1, activity-based probe fluorescence polarization; 1.3% of 370,000 active; inhibition, % at 2.79 µM; AID 652257; Q99873;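 active means inhibition above about 21% made by adding two undisclosed values, limit read from the data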
UHRF1 binding: blocks human UHRF1 binding to methylated DNA; UHRF1 binding to methylated oligo, TR-FRET; 0.75% of 370,000 active; Q96T88; inhibition, % at 4.4 µM; in the data active means inhibition above about 21%;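 further: UHRF1 SRA domain binding a hemimethylated CpG hairpin DNA probe; 0% = median of test compound wells and 100% = reference inhibitor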
Target sequence (Q96T88 whole entry, looked up, the tested form may be a part): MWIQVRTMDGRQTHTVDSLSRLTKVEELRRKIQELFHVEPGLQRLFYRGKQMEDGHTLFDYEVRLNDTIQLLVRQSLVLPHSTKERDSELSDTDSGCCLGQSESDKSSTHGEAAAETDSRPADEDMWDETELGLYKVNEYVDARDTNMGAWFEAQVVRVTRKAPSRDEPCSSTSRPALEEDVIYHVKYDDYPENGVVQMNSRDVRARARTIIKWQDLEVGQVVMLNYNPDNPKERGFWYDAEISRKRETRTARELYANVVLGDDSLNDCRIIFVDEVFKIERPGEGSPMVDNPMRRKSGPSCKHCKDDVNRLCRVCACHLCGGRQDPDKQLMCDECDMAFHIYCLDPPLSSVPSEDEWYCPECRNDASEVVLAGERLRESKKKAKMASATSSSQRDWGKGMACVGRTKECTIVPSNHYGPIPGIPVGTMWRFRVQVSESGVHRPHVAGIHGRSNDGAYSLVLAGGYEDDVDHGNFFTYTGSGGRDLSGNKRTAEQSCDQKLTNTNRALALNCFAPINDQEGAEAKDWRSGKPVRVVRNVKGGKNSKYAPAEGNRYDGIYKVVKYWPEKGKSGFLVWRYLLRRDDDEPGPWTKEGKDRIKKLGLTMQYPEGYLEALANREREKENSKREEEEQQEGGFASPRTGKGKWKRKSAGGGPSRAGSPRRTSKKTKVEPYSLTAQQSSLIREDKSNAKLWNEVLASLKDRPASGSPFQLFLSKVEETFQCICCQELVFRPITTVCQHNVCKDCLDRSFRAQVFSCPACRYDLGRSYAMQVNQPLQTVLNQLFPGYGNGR
MBD2 inh: blocks human MBD2 binding to methylated DNA; Q9UBB5; AID 686964; 0.31% of 370,000 active; inhibition, % at 4.4 µM; TR-FRET, MBD2 binding to methylated oligonucleotide; in the data active means inhibition above about 13%
SIAE primary: inhibitors of human sialic acid acetylesterase SIAE; Q9HAT2; 0.69% of 370,000 active; SIAE FP-Rh probe binding, fluorescence polarization; inhibition, % at 9.66 µM;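 active means inhibition above a cutoff: mean of compounds within the control limits plus 3 SD of those, cut at about 17% in these data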;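 further: 0% = plate median of compound wells and 100% = probe without SIAE protein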
TDP2 absorb: blocks human TDP2 phosphodiesterase activity | O95551 | AID 720702 | 0.34% of 370,000 active | inhibition, % at 12.8 µM | recombinant TDP2, T5PNP hydrolysis, p-nitrophenol absorbance 415 nm;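 active means inhibition above the mean of all tested compounds plus 3 SD, set per campaign, cut at about 25% in these data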;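 further: 0% = DMSO with enzyme and 100% = buffer with substrate but no TDP2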
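Test system: Human TDP2 enzyme | Reagent: 5 mM T5PNP | Compound dosing: 12.8 µM single point, 1% DMSO | Incubation: Enzyme reaction with compound for 2 h at 37 °C | Technique: p-Nitrophenol epi absorbance | Read-out: % inhibition relative to enzyme-containing and enzyme-free wells | Benchmarks: High control without enzyme, low control DMSO plus TDP2 | Replicates: Singlicate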
LEDGF integ inh: blocks HIV-1 LEDGF/p75-dependent DNA integration. TR-FRET IN-LEDGF/p75 DNA integration, Eu/Cy5. inhibition, % at 3.7 µM. 0.64% of 370,000 active;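 active means inhibition above the screen-wide mean plus 3 SD, cut at about 13% in these data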;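 further: signal is the Cy5 over europium emission ratio at 671 and 618 nm; 0% = plate median of compound wells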
SIAE confirm: human SIAE inhibition, confirmation; shares compounds with SIAE primary; AID 1117263; inhibition, % at 9.66 µM; SIAE FP-Rh activity-based probe, fluorescence polarization; 13% of 2,300 active;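 active means mean inhibition of the replicates above the hit cutoff set in the primary screen, cut at about 17% in these data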;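 further: 0% = SIAE with DMSO and probe and 100% = probe without SIAE; inhibitors lower polarization as more probe stays unbound to SIAE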
* hit, by the source's call.

How did OC(c1ccccc1)(c1ccccc1)C1CCN(CCCOc2ccc(-c3ccc(F)cc3F)cc2)CC1 do in these assays?
PRMT1 FP inh: 2; UHRF1 binding: 2; MBD2 inh: 5; SIAE primary: -1; TDP2 absorb: -2; LEDGF integ inh: -3

What do the screens show for `COc1cc(CNc2ncnc3c2ncn3[C@H]2CN(Cc3cccc(C(F)(F)F)c3)C[C@@H](CO)O2)cc(OC)c1OC`?
PRMT1 FP inh: -4; UHRF1 binding: 2; MBD2 inh: -3; SIAE primary: -2; TDP2 absorb: -9; LEDGF integ inh: 5

Results for CC(=O)Nc1ccc(S(=O)(=O)Nc2ccc(Cl)cn2)cc1 ?
PRMT1 FP inh: -1; UHRF1 binding: -1; MBD2 inh: 1; SIAE primary: 88*; TDP2 absorb: 0; LEDGF integ inh: 3; SIAE confirm: 3

How did CC(=O)NC(c1ccc(N(C)C)cc1)c1cc(Cl)c2cccnc2c1O (stereo not drawn) do in these assays?
PRMT1 FP inh: -1; UHRF1 binding: -7; MBD2 inh: 3; SIAE primary: 23*; TDP2 absorb: -1; LEDGF integ inh: -4; SIAE confirm: 24*

What do the screens show for `O=C(CSc1nnc(-c2ccco2)n1-c1ccc(Cl)cc1)Nc1ccccc1-c1ccccc1`?
PRMT1 FP inh: 5; UHRF1 binding: -2; MBD2 inh: 3; SIAE primary: -1; TDP2 absorb: -5; LEDGF integ inh: -3

Results for CC(=O)Nc1ccc2c(O)cc(S(=O)(=O)O)cc2c1 ?
PRMT1 FP inh: 6; UHRF1 binding: 2; MBD2 inh: 1; SIAE primary: 11; TDP2 absorb: 5; LEDGF integ inh: 2

What do the screens show for `O=S(=O)(Nc1ccc(Nc2ccccc2)cc1)c1ccc(F)cc1`?
PRMT1 FP inh: 5; UHRF1 binding: 1; MBD2 inh: 4; SIAE primary: 18*; TDP2 absorb: -7; LEDGF integ inh: -7; SIAE confirm: 3

What do the screens show for `CCOc1ccc(-n2ccnc(SCC(=O)NCc3cccc(OC)c3)c2=O)cc1`?
PRMT1 FP inh: 9; UHRF1 binding: 0; MBD2 inh: 0; SIAE primary: -1; TDP2 absorb: 3; LEDGF integ inh: 1

How did COc1cc(CNc2ccc3[nH]c(=O)[nH]c3c2)ccc1OCc1ccc(F)cc1 do in these assays?
PRMT1 FP inh: 12; UHRF1 binding: -4; MBD2 inh: 1; SIAE primary: 22*; TDP2 absorb: 21; LEDGF integ inh: 0; SIAE confirm: -1

Results for CC(C)NC(=S)Nc1ccc2cn[nH]c2c1 ?
PRMT1 FP inh: -1; UHRF1 binding: 23*; MBD2 inh: 8; SIAE primary: 19*; TDP2 absorb: -8; LEDGF integ inh: 1; SIAE confirm: -6

What do the screens show for `COCCNC(=O)[C@]1(C#N)CC(=O)N(C)[C@@H]1c1ccccc1`?
PRMT1 FP inh: -1; UHRF1 binding: -1; MBD2 inh: 0; SIAE primary: 1; TDP2 absorb: 0; LEDGF integ inh: 3

How did COc1ccc(S(=O)(=O)Nc2cc3c4c(c2)CCN4C(=O)CC3)cc1 do in these assays?
PRMT1 FP inh: -2; UHRF1 binding: -3; MBD2 inh: -4; SIAE primary: 17*; TDP2 absorb: -2; LEDGF integ inh: 1; SIAE confirm: 5

Results for Cc1cc(Nc2ccccc2C(=O)O)nc2nc3ccccc3c(=O)n12 ?
PRMT1 FP inh: -3; UHRF1 binding: 0; MBD2 inh: -2; SIAE primary: 23*; TDP2 absorb: 0; LEDGF integ inh: 2; SIAE confirm: -4

What do the screens show for `COc1ccccc1NC(=O)c1cccc(S(=O)(=O)N2CCN(c3ccccc3)CC2)c1`?
PRMT1 FP inh: 7; UHRF1 binding: 5; MBD2 inh: 0; SIAE primary: -1; TDP2 absorb: -14; LEDGF integ inh: -6

Results for C=Cn1c(C(=O)O)ccc1-c1ccc(CC)cc1 ?
PRMT1 FP inh: 0; UHRF1 binding: 16; MBD2 inh: 3; SIAE primary: 4; TDP2 absorb: 6; LEDGF integ inh: 3

Results for CN(c1cccnc1)c1ccc(NC(=O)CCc2c[nH]c3ccccc23)cc1Br ?
PRMT1 FP inh: 11; UHRF1 binding: -2; MBD2 inh: 2; SIAE primary: 32*; TDP2 absorb: 2; LEDGF integ inh: -4; SIAE confirm: 45*
